Measurements from ChEMBL document CHEMBL4680134, “Structural optimization of natural product nordihydroguaretic acid to discover novel analogues as AcrB inhibitors” (Eur J Med Chem, 2020).

Key:
[1] = target: T1, Multidrug efflux pump subunit AcrB (Escherichia coli (strain K12)) (UniProt P31224); assay: Inhibition of AcrB in Escherichia coli BW25113 assessed as potentiation of tetraphenylphosphonium induced antibacterial activity by measuring tetraphenylphosphonium MIC at 128 ug/ml measured after 18 hrs by checkerboard titration method (reference value: 1024 ug/ml); details: dose 128.0 µg/ml
T1 sequence (whole entry): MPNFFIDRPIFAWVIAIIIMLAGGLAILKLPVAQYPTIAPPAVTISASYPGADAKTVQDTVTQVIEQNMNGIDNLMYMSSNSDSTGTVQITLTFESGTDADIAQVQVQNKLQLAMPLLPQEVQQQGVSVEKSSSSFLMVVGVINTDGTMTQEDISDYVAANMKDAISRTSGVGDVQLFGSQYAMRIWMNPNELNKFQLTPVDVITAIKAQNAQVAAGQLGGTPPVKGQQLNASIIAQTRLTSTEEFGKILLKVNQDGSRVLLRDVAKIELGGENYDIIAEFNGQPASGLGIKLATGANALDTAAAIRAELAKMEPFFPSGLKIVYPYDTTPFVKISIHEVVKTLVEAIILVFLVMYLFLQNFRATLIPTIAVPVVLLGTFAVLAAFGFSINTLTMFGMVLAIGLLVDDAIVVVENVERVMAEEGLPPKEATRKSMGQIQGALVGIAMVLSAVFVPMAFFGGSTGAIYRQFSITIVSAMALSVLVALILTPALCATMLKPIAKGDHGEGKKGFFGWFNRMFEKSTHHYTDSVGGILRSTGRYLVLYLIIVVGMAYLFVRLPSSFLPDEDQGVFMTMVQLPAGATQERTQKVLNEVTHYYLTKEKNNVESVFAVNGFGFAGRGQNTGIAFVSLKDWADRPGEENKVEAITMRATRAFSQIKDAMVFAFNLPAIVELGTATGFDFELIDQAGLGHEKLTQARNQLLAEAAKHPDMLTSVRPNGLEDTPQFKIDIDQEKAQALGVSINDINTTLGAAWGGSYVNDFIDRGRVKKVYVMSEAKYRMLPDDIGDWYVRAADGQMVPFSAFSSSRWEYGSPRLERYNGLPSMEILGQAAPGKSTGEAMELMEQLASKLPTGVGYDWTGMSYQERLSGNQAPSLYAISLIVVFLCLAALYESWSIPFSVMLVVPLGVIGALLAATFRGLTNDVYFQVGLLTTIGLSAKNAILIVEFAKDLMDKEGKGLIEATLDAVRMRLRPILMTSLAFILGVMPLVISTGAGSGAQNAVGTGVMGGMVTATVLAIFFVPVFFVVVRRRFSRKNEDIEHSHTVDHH

[2] = target: T1, Multidrug efflux pump subunit AcrB (Escherichia coli (strain K12)); assay: Inhibition of AcrB in Escherichia coli BW25113 assessed as potentiation of levofloxacin induced antibacterial activity by measuring levofloxacin MIC at 128 ug/ml measured after 18 hrs by checkerboard titration method (reference value: 0.06 ug/ml); details: dose 128.0 µg/ml
[3] = target: T1, Multidrug efflux pump subunit AcrB (Escherichia coli (strain K12)); assay: Inhibition of AcrB in Escherichia coli BW25113 assessed as potentiation of erythromycin induced antibacterial activity by measuring erythromycin MIC at 32 ug/ml measured after 18 hrs by checkerboard titration method (reference value: 64 ug/ml); details: dose 32.0 µg/ml
[4] = target: T1, Multidrug efflux pump subunit AcrB (Escherichia coli (strain K12)); assay: Inhibition of AcrB in Escherichia coli BW25113 assessed as potentiation of chloramphenicol induced antibacterial activity by measuring chloramphenicol MIC at 128 ug/ml measured after 18 hrs by checkerboard titration method (reference value: 8 ug/ml); details: dose 128.0 µg/ml
[5] = target: T1, Multidrug efflux pump subunit AcrB (Escherichia coli (strain K12)); assay: Inhibition of AcrB in Escherichia coli BW25113 assessed as potentiation of chloramphenicol induced antibacterial activity by measuring chloramphenicol MIC at 16 ug/ml measured after 18 hrs by checkerboard titration method (reference value: 8 ug/ml); details: dose 16.0 µg/ml
[6] = target: T1, Multidrug efflux pump subunit AcrB (Escherichia coli (strain K12)); assay: Inhibition of AcrB in Escherichia coli BW25113 assessed as potentiation of rifampicin induced antibacterial activity by measuring rifampicin MIC at 128 ug/ml measured after 18 hrs by checkerboard titration method (reference value: 16 ug/ml); details: dose 128.0 µg/ml
[7] = target: T1, Multidrug efflux pump subunit AcrB (Escherichia coli (strain K12)); assay: Inhibition of AcrB in Escherichia coli BW25113 assessed as potentiation of levofloxacin induced antibacterial activity by measuring levofloxacin MIC at 16 ug/ml measured after 18 hrs by checkerboard titration method (reference value: 0.06 ug/ml); details: dose 16.0 µg/ml
[8] = target: T1, Multidrug efflux pump subunit AcrB (Escherichia coli (strain K12)); assay: Inhibition of AcrB in Escherichia coli BW25113 assessed as potentiation of tetraphenylphosphonium induced antibacterial activity by measuring tetraphenylphosphonium MIC at 32 ug/ml measured after 18 hrs by checkerboard titration method (reference value: 1024 ug/ml); details: dose 32.0 µg/ml
[9] = Growth inhibition of Escherichia coli harboring AcrB deletion mutant at 64 ug/ml after 18 hrs by broth microdilution assay; details: dose 64 µg/ml
Method in brief: (§1)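 MIC determined by 96-well broth microdilution in E. coli BW25113 expressing AcrB ((+)AcrB) and an isogenic acrB-deleted strain ((-)AcrB). Used to set the compound concentrations for synergy testing that produce no direct antibacterial effect.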

[10] = target: T1, Multidrug efflux pump subunit AcrB (Escherichia coli (strain K12)); assay: Inhibition of AcrB in Escherichia coli BW25113 assessed as potentiation of rifampicin induced antibacterial activity by measuring rifampicin MIC at 64 ug/ml measured after 18 hrs by checkerboard titration method (reference value: 16 ug/ml); details: dose 64.0 µg/ml
[11] = Growth inhibition of Escherichia coli BW25113 expressing AcrB at 512 ug/ml after 18 hrs by broth microdilution assay; details: dose 512 µg/ml; method in brief: as §1
[12] = target: T1, Multidrug efflux pump subunit AcrB (Escherichia coli (strain K12)); assay: Inhibition of AcrB in Escherichia coli BW25113 assessed as potentiation of tetraphenylphosphonium induced antibacterial activity by measuring tetraphenylphosphonium MIC at 64 ug/ml measured after 18 hrs by checkerboard titration method (reference value: 1024 ug/ml); details: dose 64.0 µg/ml
[13] = target: T1, Multidrug efflux pump subunit AcrB (Escherichia coli (strain K12)); assay: Inhibition of AcrB in Escherichia coli BW25113 assessed as potentiation of rifampicin induced antibacterial activity by measuring rifampicin MIC at 32 ug/ml measured after 18 hrs by checkerboard titration method (reference value: 16 ug/ml); details: dose 32.0 µg/ml
[14] = target: T1, Multidrug efflux pump subunit AcrB (Escherichia coli (strain K12)); assay: Inhibition of AcrB in Escherichia coli BW25113 assessed as potentiation of erythromycin induced antibacterial activity by measuring erythromycin MIC at 128 ug/ml measured after 18 hrs by checkerboard titration method (reference value: 64 ug/ml); details: dose 128.0 µg/ml
Cell membrane = assay: Induction of outer membrane permeabilization in wild type Escherichia coli BW25113 assessed as increase in nitrocefin hydrolysis at 128 ug/ml by spectrophotometry analysis; details: dose 128 µg/ml
Method in brief: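 Outer-membrane permeability: intact E. coli treated with 10 µM CCCP to block nitrocefin efflux, then exposed to compound. Nitrocefin hydrolysis by periplasmic β-lactamase followed as increasing absorbance at 490 nm over time. Polymyxin B as permeabilizer control, untreated cells as baseline. Duplicate experiments on different days.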

[15] = target: T1, Multidrug efflux pump subunit AcrB (Escherichia coli (strain K12)); assay: Inhibition of AcrB in Escherichia coli BW25113 assessed as potentiation of levofloxacin induced antibacterial activity by measuring levofloxacin MIC at 64 ug/ml measured after 18 hrs by checkerboard titration method (reference value: 0.06 ug/ml); details: dose 64.0 µg/ml

Row | MIC [1] | MIC [2] | MIC [3] | MIC [4] | MIC [5] | MIC [6] | MIC [7] | MIC [8] | MIC [10] | MIC [12] | MIC [13] | MIC [14] | MIC [15] | Structure (SMILES) | growth inhibition (GI) [9] | growth inhibition (GI) [11] | Activity (Cell membrane)
1 | 512 µg/mL | 0.06 µg/mL | 32 µg/mL | 2 µg/mL | 4 µg/mL | 16 µg/mL | 0.06 µg/mL | 1020 µg/mL | 16 µg/mL | 1020 µg/mL | 16 µg/mL | 16 µg/mL | 0.06 µg/mL | Nc1ccc(C(=O)NCCc2ccc(O)c(O)c2)cc1 | Non-Toxic | Non-Toxic | Non-Toxic
2 | 256 µg/mL | 0.06 µg/mL | 64 µg/mL | 4 µg/mL | 8 µg/mL | 16 µg/mL | 0.06 µg/mL | 512 µg/mL | 16 µg/mL | 512 µg/mL | 16 µg/mL | 32 µg/mL | 0.06 µg/mL | Oc1ccc(CCCCc2cc3cccc4ccc5cccc2c5c43)cc1O | Non-Toxic | Non-Toxic | Non-Toxic
3 | 512 µg/mL | 0.06 µg/mL | 64 µg/mL | 4 µg/mL | 8 µg/mL | 16 µg/mL | 0.06 µg/mL | 512 µg/mL | 16 µg/mL | 512 µg/mL | 16 µg/mL | 64 µg/mL | 0.06 µg/mL | Oc1ccc(CCCCc2ccccc2O)cc1O | Non-Toxic | Non-Toxic | Non-Toxic
4 | 512 µg/mL | 0.06 µg/mL | 64 µg/mL | 8 µg/mL | 8 µg/mL | 16 µg/mL | 0.06 µg/mL | 1020 µg/mL | 16 µg/mL | 512 µg/mL | 16 µg/mL | 32 µg/mL | 0.06 µg/mL | Oc1ccc(CCCc2ccc(O)c(O)c2)cc1O | Non-Toxic | Non-Toxic | 
5 | 1020 µg/mL | 0.06 µg/mL | 64 µg/mL | 8 µg/mL | 8 µg/mL | 16 µg/mL | 0.06 µg/mL | 1020 µg/mL | 16 µg/mL | 1020 µg/mL | 16 µg/mL | 32 µg/mL | 0.06 µg/mL | O=C(NCCc1ccc(O)c(O)c1)c1ccc(Br)cc1 | Non-Toxic | Non-Toxic | 
6 |  |  | 16 µg/mL |  | 8 µg/mL | 16 µg/mL | 0.06 µg/mL | 1020 µg/mL | 16 µg/mL |  | 16 µg/mL |  |  | Cc1ccc(C(=O)NCCc2ccc(O)c(O)c2)cc1 |  |  | Non-Toxic
7 | 512 µg/mL | 0.03 µg/mL | 64 µg/mL | 4 µg/mL | 8 µg/mL | 16 µg/mL | 0.06 µg/mL | 1020 µg/mL | 16 µg/mL | 512 µg/mL | 16 µg/mL | 64 µg/mL | 0.03 µg/mL | O=C(NCCc1ccc(O)c(O)c1)c1ccccc1O | Non-Toxic | Non-Toxic | 
8 | 256 µg/mL | 0.06 µg/mL | 64 µg/mL | 8 µg/mL | 8 µg/mL | 16 µg/mL | 0.06 µg/mL | 512 µg/mL | 16 µg/mL | 512 µg/mL | 16 µg/mL | 32 µg/mL | 0.06 µg/mL | Oc1ccc(CCCCc2cc(O)c(O)c(O)c2)cc1O | Non-Toxic | Non-Toxic | 
9 | 512 µg/mL | 0.06 µg/mL | 64 µg/mL | 8 µg/mL | 8 µg/mL | 16 µg/mL | 0.06 µg/mL | 1020 µg/mL | 16 µg/mL | 1020 µg/mL | 16 µg/mL | 64 µg/mL | 0.06 µg/mL | Oc1ccc(CCCCCc2ccc(O)c(O)c2)cc1O |  | Non-Toxic | Non-Toxic
10 | 512 µg/mL | 0.06 µg/mL | 64 µg/mL | 8 µg/mL | 8 µg/mL | 16 µg/mL | 0.06 µg/mL | 1020 µg/mL | 16 µg/mL | 512 µg/mL | 16 µg/mL | 32 µg/mL | 0.06 µg/mL | Oc1ccc(CCCCc2ccc(O)c(O)c2)cc1O | Non-Toxic | Non-Toxic | 
11 | 1020 µg/mL | 0.03 µg/mL | 64 µg/mL | 8 µg/mL | 8 µg/mL | 16 µg/mL | 0.06 µg/mL | 1020 µg/mL | 16 µg/mL | 1020 µg/mL | 16 µg/mL | 64 µg/mL | 0.06 µg/mL | O=C(NCCc1ccc(O)c(O)c1)c1ccc(C(F)(F)F)cc1 | Non-Toxic | Non-Toxic | 
12 | 512 µg/mL | 0.06 µg/mL | 32 µg/mL | 2 µg/mL | 4 µg/mL | 16 µg/mL | 0.06 µg/mL | 512 µg/mL | 16 µg/mL | 512 µg/mL | 16 µg/mL | 32 µg/mL | 0.06 µg/mL | O=C(NCCc1ccc(O)c(O)c1)c1ccc(O)c(O)c1 | Non-Toxic | Non-Toxic | 

Row | Structure (SMILES) | MIC [1] | MIC [2] | MIC [3] | MIC [4] | MIC [5] | MIC [6] | MIC [7] | MIC [8] | MIC [10] | MIC [12] | MIC [13] | MIC [14] | MIC [15] | growth inhibition (GI) [9] | growth inhibition (GI) [11] | Activity (Cell membrane)
13 | C[C@H](Cc1ccc(O)c(O)c1)[C@@H](C)Cc1ccc(O)c(O)c1 [MASOPROCOL] | 128 µg/mL | 0.03 µg/mL | 64 µg/mL | 4 µg/mL |  | 16 µg/mL |  | 1020 µg/mL | 16 µg/mL | 1020 µg/mL | 16 µg/mL | 64 µg/mL | 0.03 µg/mL |  |  | 
